As usually defined, the IC50 is the point on the concentration scale where inhibition reaches its midpoint. What is called inhibition in vivo is the change of the read-out against control, counted positive when it falls.

Active and inactive are the calls of the source. No cut-off for these calls is given here. Where only a bound is given, the exact number is not on record here.

The text below walks through data of ChEMBL document CHEMBL2434964, “Novel 1H-pyrrolo[2,3-b]pyridine derivative nortopsentin analogues: synthesis and antitumor activity in peritoneal mesothelioma experimental models” (J Med Chem, 2013).

Data set [1] in a line: Induction of apoptosis in human Meso2 cells assessed as increase in caspase 3 activation at IC80 after 72 hrs by DEVD-pNA substrate-based spectrofluorometric analysis relative to control. In kind it is functional. The method in brief: (§1)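 Cells exposed 72 h at IC80, with 1% (v/v) DMSO controls. Caspase-9 activity read as LEHD-pNA cleavage and caspase-3 as DEVD-pNA cleavage, by spectrofluorometry (ex 380 nm/em 460 nm), reported as rfu. Mean ± SD of at least three experiments.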

A short description of data set [2]: Cell cycle arrest in human Meso2 cells assessed as increase in sub-G1 phase accumulation at IC50 after 72 hrs by propidium iodide staining-based FACS-flow cytometry relative to control. Format: functional.
The nature of data set [3]: (§2) Cytotoxicity against human STO cells assessed as growth inhibition after 72 hrs by MTS assay. In kind it is functional, cell-based. The method in brief:
(§3)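 Log-phase cells, 4500 per well, plated 24 h, then given 0.1–100 μM compound for 72 h; vehicle (DMSO) controls. MTS read-out at 490 nm as % of DMSO-treated cells. IC50 taken graphically from the dose-response curve. Eight replicates; mean ± SD of at least three independent experiments.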

The subject of data set [4] is STO. The data set is described as §2. Format: functional, cell-based. The method in brief:
as §3

Data set [5] can be described thus: Cell cycle arrest in human STO cells assessed as accumulation at G2/M phase at IC50 after 72 hrs by propidium iodide staining-based FACS-flow cytometry relative to control. In kind it is functional. A general note: Flow cytometry measures light scatter and fluorescence of single cells or particles in a stream.
For data set [6], the system named is Mus musculus. Kind of data set: Toxicity in athymic nude mouse xenografted with human STO cells assessed as mortality at 25 mg/kg, ip qd for 4 to 5 days per week for 3 weeks measured on day 17 post dose. In kind it is organism-based. Set-up: dose 25 mg/kg, route intraperitoneal. As to conditions: in vivo. The method, boiled down:
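Female athymic Swiss nude mice, 8-10 weeks old, given 10⁷ exponentially growing STO cells s.c. in the right flank. Dosing i.p. qdx4-5/wx3w, starting the day after cell injection. Toxicity was scored as body weight loss and lethal toxicity, reported as toxic deaths per treated group (n=8). Deaths in treated mice before the first control death were counted as toxic.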
A general note: In xenograft studies the graft and the host belong to different species.

Data set [7] in a line: Cytotoxicity against human W138 cells assessed as growth inhibition after 72 hrs by MTS assay. In kind it is cell-based. To be noted: WI-38, 72 h. The method, boiled down:
as §3
A general note: Formazan colour is commonly taken as a measure of viable cells.

The test system of data set [8] is Meso2. The data set can be described thus: Induction of apoptosis in human Meso2 cells assessed as chromatin condensation at IC50 by fluorescence microscopy relative to control. In kind it is functional, cell-based. To be noted: TDE = time-dependent effect.
Data set [9] concerns STO. Kind of data set: Induction of apoptosis in human STO cells assessed as chromatin condensation at IC50 by fluorescence microscopy relative to control. As to conditions: TDE = time-dependent effect. In kind it is functional, cell-based.
Data set [10] deals with STO. The data set can be described thus: Induction of apoptosis in human STO cells assessed as DNA fragmentation at IC50 by fluorescence microscopy relative to control. In kind it is functional, cell-based. As to conditions: TDE = time-dependent effect.
The subject of data set [11] is Mus musculus. The data set can be described thus: Toxicity in athymic nude mouse xenografted with human STO cells assessed as body weight loss at 25 mg/kg, ip qd for 4 to 5 days per week for 35 days measured on day 17 post dose. Format: organism-based. To be noted: in vivo, in the assay text read “for 3 weeks measured on day 35” for “for 35 days measured on day 17 post dose”. Set-up: dose 25 mg/kg, route intraperitoneal. The method in brief: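 Female athymic Swiss nude mice bearing s.c. STO flank xenografts (10⁷ cells). Dosing i.p. qdx4-5/wx3w, starting the day after cell injection. Toxicity recorded as % body weight loss and lethal toxicity. Deaths in treated mice before the first control death were counted as toxic.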

The nature of data set [12]: Cell cycle arrest in human STO cells assessed as reduction of cells at G1 phase at IC50 after 48 to 72 hrs by propidium iodide staining-based FACS-flow cytometry relative to control. In kind it is functional.
Data set [13] concerns the target Cyclin-dependent kinase 1/cyclin B1 (Homo sapiens) (UniProt P06493+P14635). Kind of data set: Inhibition of CDK1/cyclin B in human STO cells using histone H1 as substrate assessed as histone H1 phosphorylation preincubated at IC50 by immunoprecipitate-based densitometric analysis. As to conditions: TDE = time-dependent effect. In kind it is cell-based. The method in brief:
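STO cells exposed at IC50 for 24, 48 and 72 h, with DMSO controls. Lysates immunoprecipitated with anti-cyclin B1, 4 h at 4°C. Precipitates incubated 20 min at 30°C with 3 μg histone H1, MgCl₂, cold ATP and [γ32P]ATP, pH 7.5. Products run on 12% SDS gel and quantified by densitometry as % of DMSO control.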

Data set [14] can be described thus: Induction of apoptosis in human STO cells assessed as increase in caspase 3 activation at IC80 after 72 hrs by DEVD-pNA substrate-based spectrofluorometric analysis relative to control. In kind it is functional. The method, boiled down:
as §1

Data set [15] is described as follows: Cell cycle arrest in human Meso2 cells assessed as accumulation at G2/M phase at IC50 after 72 hrs by propidium iodide staining-based FACS-flow cytometry relative to control. In kind it is functional.
Data set [16] can be described thus: Cell cycle arrest in human STO cells assessed as accumulation at G2/M phase at IC50 after 48 hrs by propidium iodide staining-based FACS-flow cytometry relative to control. Format: functional.
A short description of data set [17]: Antitumor activity against human STO cells xenografted in athymic nude mouse assessed as tumor volume inhibition at 25 mg/kg, ip qd for 4 to 5 days per week for 3 weeks measured on day 17 post dose. In kind it is functional. As to conditions: route intraperitoneal. The method, boiled down:
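Female athymic Swiss nude mice, 8-10 weeks old; 10⁷ exponentially growing STO cells injected s.c. into right flank. Dosing i.p. qdx4-5/wx3w, starting the day after cell injection. Tumor volume = d²xD/2. TVI% = 100-(mean TV treated/mean TV control x 100), read 17 days after end of treatment (day 35). Two-tailed Student's t test.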

Data set [18] in a line: Cell cycle arrest in human Meso2 cells assessed as reduction of cells at G1 phase at IC50 after 48 to 72 hrs by propidium iodide staining-based FACS-flow cytometry relative to control. In kind it is functional.
Data set [19] is described as follows: Cell cycle arrest in human STO cells assessed as increase in sub-G1 phase accumulation at IC50 after 72 hrs by propidium iodide staining-based FACS-flow cytometry relative to control. In kind it is functional.
The nature of data set [20]: Cell cycle arrest in human Meso2 cells assessed as accumulation at G2/M phase at IC50 after 48 hrs by propidium iodide staining-based FACS-flow cytometry relative to control. Format: functional.
In data set [21] the test system is STO. Kind of data set: Induction of apoptosis in human STO cells assessed as inhibition of survivin phosphorylation at Thr34 at IC50 by Western blotting analysis. Format: functional, cell-based.
Data set [22] can be described thus: Induction of apoptosis in human STO cells assessed as increase in caspase 9 activation at IC80 after 72 hrs by LEHD-pNA substrate-based spectrofluorometric analysis relative to control. In kind it is functional. The method in brief: as §1
Data set [23] concerns the target Cyclin-dependent kinase 1/cyclin B1 (Homo sapiens, UniProt P06493). The data set can be described thus: Inhibition of human recombinant CDK1/cyclin B after 30 mins by fluorescence assay. In kind it is protein-complex assay. The method, boiled down:
(§4)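 Recombinant kinases (CDK1/cyclin B; GSK3β) in Omnia fluorescence assay with peptide substrate, ATP and DTT in kinase buffer, run 30 min at 30°C. Compound range 0.05-50 μM. Fluorescence read at ex 360/em 485 nm. IC50 taken graphically; mean ± SD of three independent experiments.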

Data set [24] can be described thus: Induction of apoptosis in human Meso2 cells assessed as increase in caspase 9 activation at IC80 after 72 hrs by LEHD-pNA substrate-based spectrofluorometric analysis relative to control. Format: functional. The method in brief: as §1
Data set [25] concerns the target Glycogen synthase kinase-3 beta (Homo sapiens, UniProt P49841). The data set can be described thus: Inhibition of human GSK-3 beta after 30 mins by fluorescence assay. The method in brief:
as §4

Data set [26] in a line: (§5) Cytotoxicity against human cells Meso2 assessed as growth inhibition after 72 hrs by MTS assay. To be noted: Meso2, 72 h. Format: functional, cell-based. The method in brief:
as §3

For a further data set, the species on record is Homo sapiens. Described as §5. Format: functional, cell-based. The method in brief:
as §3

Data set [27] relates to Meso2. Kind of data set: Induction of apoptosis in human Meso2 cells assessed as DNA fragmentation at IC50 by fluorescence microscopy relative to control. In kind it is functional, cell-based. To be noted: TDE = time-dependent effect.
For data set [28], the system named is Meso2. The data set can be described thus: Induction of apoptosis in human Meso2 cells assessed as increase in caspase 3 activation at 12 to 24 […] hrs by DEVD-pNA substrate-based spectrofluorometric analysis relative to control. Format: functional, cell-based.
In data set [29] the test system is STO. Kind of data set: Induction of apoptosis in human STO cells assessed as increase in caspase 3 activation at 3 to 6 nM hrs by DEVD-pNA substrate-based spectrofluorometric analysis relative to control. Format: functional, cell-based.

Glycogen synthase kinase-3 beta, sequence (P49841 whole entry): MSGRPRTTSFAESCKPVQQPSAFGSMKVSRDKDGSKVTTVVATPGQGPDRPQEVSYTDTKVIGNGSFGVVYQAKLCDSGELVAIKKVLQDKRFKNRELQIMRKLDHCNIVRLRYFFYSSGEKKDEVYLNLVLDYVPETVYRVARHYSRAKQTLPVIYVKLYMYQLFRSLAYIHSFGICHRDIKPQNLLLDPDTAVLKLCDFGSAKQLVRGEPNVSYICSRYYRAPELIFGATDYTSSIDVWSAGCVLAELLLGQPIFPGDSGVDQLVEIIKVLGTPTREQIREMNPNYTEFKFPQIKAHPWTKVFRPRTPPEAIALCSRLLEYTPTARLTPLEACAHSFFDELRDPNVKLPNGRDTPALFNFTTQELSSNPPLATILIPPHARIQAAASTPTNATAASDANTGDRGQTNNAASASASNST
Cyclin-dependent kinase 1/cyclin B1, sequence (P06493 whole entry): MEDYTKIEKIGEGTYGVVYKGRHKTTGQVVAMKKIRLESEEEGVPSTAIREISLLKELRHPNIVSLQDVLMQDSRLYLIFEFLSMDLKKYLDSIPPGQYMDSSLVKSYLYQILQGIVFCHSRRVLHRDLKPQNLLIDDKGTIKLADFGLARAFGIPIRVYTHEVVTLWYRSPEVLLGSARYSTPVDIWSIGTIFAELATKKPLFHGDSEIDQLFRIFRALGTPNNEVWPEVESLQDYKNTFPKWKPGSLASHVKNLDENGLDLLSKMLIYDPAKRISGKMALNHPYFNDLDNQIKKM
Cyclin-dependent kinase 1/cyclin B1, sequence (P14635 whole entry, further chain): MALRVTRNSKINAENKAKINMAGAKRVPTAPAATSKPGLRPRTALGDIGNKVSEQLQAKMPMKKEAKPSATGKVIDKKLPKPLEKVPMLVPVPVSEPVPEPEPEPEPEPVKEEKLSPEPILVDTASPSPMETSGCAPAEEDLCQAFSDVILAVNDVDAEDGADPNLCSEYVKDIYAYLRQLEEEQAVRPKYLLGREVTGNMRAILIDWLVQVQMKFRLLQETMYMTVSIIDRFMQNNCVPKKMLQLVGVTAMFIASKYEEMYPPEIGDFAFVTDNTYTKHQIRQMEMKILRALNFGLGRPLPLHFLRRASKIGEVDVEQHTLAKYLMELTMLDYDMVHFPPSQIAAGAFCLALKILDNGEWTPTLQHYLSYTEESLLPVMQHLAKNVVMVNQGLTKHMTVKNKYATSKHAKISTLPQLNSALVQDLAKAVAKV
Cyclin-dependent kinase 1/cyclin B1 (Homo sapiens), sequence (P06493 whole entry, looked up): as the sequence (P06493 whole entry) above
Cyclin-dependent kinase 1/cyclin B1 (Homo sapiens), sequence (P14635 whole entry, looked up): as the sequence (P14635 whole entry, further chain) above

For `Cn1cc(-c2nc(-c3cn(C)c4ncccc34)cs2)c2cc(F)ccc21`, the “fold change (FC)” value in [1] was found to be 7.8; in data set [14], 10; in [22] it was 12; in data set [24], 11.9. Further, the Activity in data set [2] was 27.9%; in [5] it was 41.9%; in the data set on Mus musculus [6], “Non-toxic”; with Meso2 [8], “tde”; with STO [9], “tde”; in the data set on STO [10], “tde”. Moreover, the Activity in the data set on Mus musculus [11] was 7%; in data set [15], 41.9%; in data set [16], 33.3%; in data set [19], 26.5%; in [20], 33.3%; in the data set with Meso2 [27] it was “tde”. Also, the IC50 was 0.43 µM in data set [3]; more than 100 µM in [7]; 0.86 µM in [23]; 35.7 µM in data set [25]; 4.85 µM in [26]. For the same compound, the inhibition entry with STO [4] is “Dose-dependent effect”; in data set [13] it was “tde”; in the data set listed under Homo sapiens, “Dose-dependent effect”. For the same compound, the result in data set [12] and in data set [18] was Active. Also, the inhibition in vivo at 25 mg/kg in data set [17] turned out to be 58%. Also, in the data set on STO [21], the inhibition result is “Active”.

On to `Cn1cc(-c2csc(-c3c[nH]c4ccc(F)cc34)n2)c2cccnc21`, for which the IC50 was 0.54 µM in data set [3], 15.4 µM in data set [7] and 13.3 µM in data set [26]. Moreover, the inhibition result in the data set on STO [4] and in the data set filed under Homo sapiens was “Dose-dependent effect” in each case.

Turning to `Cn1cc(-c2nc(-c3cn(C)c4ncccc34)cs2)c2ccccc21`, the IC50 in data set [3] came to 0.61 µM; in data set [7], 18.8 µM; in data set [26], 16.8 µM. The inhibition entry in the data set with STO [4] and in the data set listed under Homo sapiens was “Dose-dependent effect” each time.

Take `Cn1cc(-c2nc(-c3c[nH]c4ncccc34)cs2)c2cc(F)ccc21`: the Activity in [2] is 28.6%; in data set [5] it was 41.9%; with Mus musculus [6] it was “Non-toxic”; with Meso2 [8], “tde”; in the data set with STO [9], “tde”; in the data set with STO [10], “tde”. The Activity in the data set with Mus musculus [11] is 4%; in data set [15] it was 41.9%; in [16] it was 33.3%; in [19], 27.6%; in [20], 33.3%; in the data set on Meso2 [27] it was “tde”. The IC50 in data set [3] was 0.49 µM; in data set [7] it was more than 100 µM; in [23], 0.89 µM; in data set [25] it was 42.2 µM; in data set [26], 25.1 µM. Further, the inhibition entry with STO [4] was “Dose-dependent effect”; in [13] it was “tde”; in the data set listed under Homo sapiens, “Dose-dependent effect”. In addition, the outcome in data set [12] and in data set [18] was Active. Moreover, the inhibition in vivo at 25 mg/kg in [17] was 73%. Further, the inhibition result in the data set on STO [21] is “Active”.

Regarding `CC(=O)O[C@H]1C(=O)[C@@]2(C)[C@H]([C@H](OC(=O)c3ccccc3)[C@]3(O)C[C@H](OC(=O)[C@H](O)[C@@H](NC(=O)c4ccccc4)c4ccccc4)C(C)=C1C3(C)C)[C@]1(OC(C)=O)CO[C@@H]1C[C@@H]2O`, the result with Meso2 [28] and in the data set with STO [29] was Active.
